Sampled rows, rich in hits. Any-hit rate of the full collection: about 3.9%.
CHOP UPR activ: activators of apoptotic CHOP UPR arm, primary screen, cell-based, CHO-CHOP luciferase reporter, luminescence, uHTS; UPR activation; percent of tunicamycin response over DMSO baseline; activation, % at 10 µM; 0.34% of 330,000 active; AID 449763, 2010;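 active = at 10 µM dose, activation of 40% or more, normalized to positive control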;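 note: 100% = tunicamycin at 10 µg/mL and 0% = DMSO alone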
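Assay system: CHO-CHOP cells, stable luciferase reporter of PERK-eIF2a-CHOP signalling / Buffer or medium: F12 plus 10% serum / Compound dosing: one dose, 10 µM in 0.5% DMSO / Times: 6 h compound treatment, 37 °C / Technique: luciferase luminescence / Read-out: % reporter activation, DMSO baseline versus tunicamycin full activation / Benchmarks: tunicamycin and DMSO controls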
TIM10 inh: growth inhibitors of isogenic TIM10 control yeast, primary screen, counter-screen for tim10-1 yeast inhibitor project, luminescence, uHTS. S. cerevisiae TIM10 strain growth, BacTiter-Glo luminescence, 24 h. inhibition, % at 10 µM. 1.4% of 330,000 active. AID 463195, 2010;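 active = inhibition of 40% or more at the single tested concentration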;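 note: wild-type TIM10 isogenic control strain grown at permissive 25 °C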
tim23-1 inh: growth inhibitors of tim23-1 mutant yeast, primary screen, luminescence, uHTS; 1.3% of 330,000 active; inhibition, % at 20 µM; S. cerevisiae tim23-1 growth, BacTiter-Glo luminescence, 24 h;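 active = growth inhibition of the mutant yeast at or above 50%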;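 note: temperature-sensitive mutant grown at 25 °C; plate controls were DMSO-treated mutant yeast for no effect and medium wells lacking yeast for full effect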
XBP1 UPR activ: activators of adaptive XBP1 UPR arm, primary screen, cell-based, CHO-XBP1 luciferase reporter, luminescence, uHTS; IRE1-XBP1 UPR activation; percent of tunicamycin response, DMSO as zero; activation, % at 20 µM; 0.33% of 330,000 active;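 active = versus positive control, 20 µM dose yields 30% or more activation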;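 note: 100% = tunicamycin at 10 µg/mL and 0% = DMSO only wells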
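Signal: luciferase luminescence; Assay system: CHO-XBP1 luciferase reporter cells; Amount: one thousand reporter cells per well; Dosing: 20 µM single concentration, DMSO 1%; Benchmarks: high control tunicamycin 10 µg/mL final, low control DMSO vehicle only; Schedule: 6 h compound exposure at 37 °C, 5% CO2; Evaluation: percent activation relative to tunicamycin reference.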
tim10-1 inh: growth inhibitors of tim10-1 mutant yeast, primary screen, luminescence, uHTS | 2.2% of 330,000 active | S. cerevisiae tim10-1 ts strain growth, BacTiter-Glo, 24 h | inhibition, % at 20 µM;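 active = inhibition of at least 40%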;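 note: mutant grown at 25 °C; 0% = DMSO wells with yeast and 100% = wells holding no yeast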
tim10-1 conf: growth inhibitors of tim10-1 mutant yeast, confirmation, single concentration, luminescence, S. cerevisiae | inhibition, % at 20 µM | shares compounds with tim10-1 inh | AID 463213, 2010 | S. cerevisiae tim10-1 ts strain growth, BacTiter-Glo, 24 h | 56% of 7,400 active;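 active = inhibition of yeast growth at or above a set limit in either of two repeat tests at 20 µM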;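 note: tim10-1 mutant grown at permissive 25 °C to find synthetic lethal compounds; 0% = DMSO yeast wells and 100% = medium wells without yeast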
TIM10 conf: growth inhibitors of wild-type TIM10 yeast, confirmation, counter-screen for tim10-1 synthetic lethality project, single concentration, luminescence, S. cerevisiae | shares compounds with TIM10 inh | S. cerevisiae tim10 strain growth, BacTiter-Glo luminescence, 24 h | AID 463215, 2010 | inhibition, % at 10 µM | 63% of 4,600 active;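 active = inhibition of yeast growth at or above a set limit in either of two replicates at 10 µM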;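 note: this counterscreen used the strain with wild-type TIM10; 0% = yeast with DMSO and 100% = medium wells lacking yeast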
tim23-1 confirm: tim23-1 mutant yeast growth inhibitors, confirmation, luminescence, single concentration | 83% of 4,400 active | S. cerevisiae tim23-1 growth, BacTiter-Glo luminescence, 24 h | AID 463218, 2010 | inhibition, % at 20 µM | shares compounds with tim23-1 inh;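 active = inhibition above about 39% in either of two replicate wells at 20 µM, limit read from the data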;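 note: temperature-sensitive tim23-1 mutant grown at 25 °C; 0% = DMSO wells with yeast and 100% = medium wells without yeast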
* = called active by the depositor; . = no result given.

SMILES	CHOP UPR activ	TIM10 inh	tim23-1 inh	XBP1 UPR activ	tim10-1 inh	tim10-1 conf	tim23-1 confirm	others
Cc1ccc(OCC(=O)N/N=C/c2ccc([N+](=O)[O-])o2)cc1	0	47*	51*	-2	44*	47*	-11	TIM10 conf=50*
CCC(C)c1ccc(NC(=S)NCc2cccs2)cc1 (stereo not drawn)	0	54*	53*	1	56*	55*	55*	TIM10 conf=44*
Brc1ccc2[nH]c3c(c2c1)CCC3	1	-1	17	1	29	.	.
N/C(=N\OC(=O)c1ccco1)c1ccc(Br)cc1	4	56*	62*	1	58*	54*	76*	TIM10 conf=51*
CCCNC(=O)c1cccc(S(=O)(=O)N2CC3(C)CC2CC(C)(C)C3)c1 (stereo not drawn)	-1	26	59*	-3	41*	33*	49*
Cc1ccc(NC(=O)c2cc3ccccc3oc2=N)cc1	-4	14	9	-7	4	.	.
O=c1[nH]c(NCc2ccccc2)nc2c1CCC2	0	0	7	0	11	.	.
C(=N\Nc1nc2ccccc2[nH]1)/c1ccccc1	4	28	-1	2	15	.	.
COc1ccc(CCNC(=O)CCOc2cc(C)ccc2C)cc1OC	-2	-10	9	-3	2	.	.
Cc1ccc(-c2csc(NC(=O)/C=C/c3ccco3)c2C(=O)O)cc1	2	81*	79*	-1	76*	74*	89*	TIM10 conf=79*
CCCn1nc(NC(=O)c2cccs2)c2cc3ccc(C)cc3nc21	4	-3	-2	2	-4	.	.
NNC(=O)c1cccc(COc2cccc(Br)c2)c1	2	36	51*	1	45*	29	18
COc1ccc2c(c1)-c1nc(NC(=O)c3ccco3)sc1CC2	4	25	57*	1	58*	53*	61*
O=C(CC1OC(=O)c2ccccc21)NNC(=O)c1ccc(F)cc1 (stereo not drawn)	-1	2	-5	0	-11	.	.
N/C(=N\OC(=O)c1ccc2c(c1)OCO2)c1ccc([N+](=O)[O-])cc1	2	2	-3	1	-6	.	.
COc1cccc(NC(=S)N2CCN(S(=O)(=O)c3ccccc3)CC2)c1	0	6	22	-4	7	.	.
COc1ccc(/C(C)=N/NC(=O)c2nnn(-c3nonc3N)c2CN(C)c2ccccc2)cc1	-2	2	8	2	26	.	.
O=C(NCC1COCCO1)c1cc(COc2c(F)cccc2F)on1 (stereo not drawn)	2	0	5	-3	7	.	.
O=C(CSc1ccc(Cl)cc1)NC1=NN(c2ccccc2)C(=O)C1	2	11	63*	-3	48*	17	-12
COc1cnc(-c2ccccn2)nc1Sc1cccc(Cl)c1	7	31	63*	24	44*	28	55*
COc1ccc2c(c1)N(C(=O)CN1C(=O)C3CCCCC3C1=O)C(C)(C)C=C2C (stereo not drawn)	0	33	53*	0	51*	46*	52*
Cc1ccc(-c2csc3ncnc(SCC(=O)NCC4CCCO4)c23)cc1 (stereo not drawn)	0	13	31	-1	36	.	.
Cn1ccnc1/C(=N\NC(=O)c1ccccc1)c1cccc([N+](=O)[O-])c1	-1	-20	0	-2	9	.	.
